This note sets out measurements from ChEMBL document CHEMBL1158351, “Studies on chemical structure modification and biology of a natural product, gambogic acid (I): Synthesis and biological evaluation of oxidized analogues of gambogic acid” (Eur J Med Chem, 2009).

The subject of assay [1] is HepG2. Kind of assay: Induction of apoptosis in human HepG2 cells assessed nonviable necrotic cells at 1 uM after 20 hrs using FITC-conjugated annexin V and propidium iodide staining by FACS analysis. Format: functional. Summed up: (§1)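 HepG2 cells in flasks treated for 20 h, then 1×10⁶ cells harvested, washed and resuspended in PBS. Stained with FITC-Annexin V and PI kit per kit instructions and analysed by flow cytometry. Quadrants: Annexin−/PI− viable, Annexin+/PI− early apoptotic, upper right necrotic/late apoptotic.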

In assay [2] the test system is HepG2. Kind of assay: Induction of apoptosis in human HepG2 cells assessed early apoptotic cells at 2 uM after 20 hrs using FITC-conjugated annexin V and propidium iodide staining by FACS analysis. Format: functional. The procedure, abridged: as §1
In assay [3] the test system is HepG2. The assay can be described thus: Induction of apoptosis in human HepG2 cells assessed as ratio of Bcl-2 to Bax protein expression at 6 uM after 20 hrs by SDS-PAGE. Format: functional. Summed up: (§2)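 HepG2 cells treated for 20 h, then lysed in Tris-Cl pH 6.8 buffer with 4% SDS, 20% glycerol, 200 mM β-mercaptoethanol, PMSF and aprotinin. Protein measured by Bradford at 595 nm and resolved on 10% SDS-PAGE, then transferred to PVDF membrane. Probed overnight at 4 °C with anti-Bcl-2, anti-Bax and anti-actin primaries, then 1 h with IRDye800 secondaries. Bcl-2/Bax ratio derived from band quantitation.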

In assay [4] the test system is HepG2. Kind of assay: Induction of apoptosis in human HepG2 cells assessed as morphological changes at 3 uM after 20 hrs using DAPI staining by fluorescence microscopy. Format: functional, cell-based. Summed up: (§3)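 Mid-log HepG2 cultures in RPMI-1640 treated for 20 h, then morphology checked by inverted light microscopy. Floating and attached cells collected with EDTA/trypsin, fixed in ice-cold 4% paraformaldehyde for 20 min, and permeabilized with 0.3% Triton X-100. Stained with DAPI and viewed by fluorescence microscopy at 340 nm excitation.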

In another assay the test system is A549. The assay can be described thus: Cytotoxicity against human A549 cells after 48 hrs by MTT assay. Conditions: A549, 48 h. Format: functional, cell-based. The procedure, abridged:
(§4)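 Cells in RPMI-1640 with 10% heat-inactivated calf serum, penicillin/streptomycin, 5% CO2, 37 °C. Seeded at 5×10³ per well and exposed to six concentrations of 0.01–1000 for 48 h. Then 0.5% MTT for 4 h at 37 °C, formazan dissolved in DMSO, absorbance read at 570 nm. Inhibition calculated as (1 − treated/control absorbance)×100. IC50 is the concentration giving 50% inhibition; mean ± SD of three observations.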
In general terms: Formazan colour is commonly taken as a measure of viable cells.

A further assay concerns SK-OV-3. Kind of assay: Cytotoxicity against human SKOV3 cells after 48 hrs by MTT assay. It counts as functional, cell-based. Particulars: SK-OV-3, 48 h. Summed up: as §4
For assay [5], the system named is HepG2. The assay can be described thus: Induction of apoptosis in human HepG2 cells assessed viable cells at 2 uM after 20 hrs using FITC-conjugated annexin V and propidium iodide staining by FACS analysis. It counts as functional. The procedure, abridged:
as §1
For orientation: In flow cytometry, cells or beads pass a laser one at a time.

Assay [6] has as its system HepG2. The assay can be described thus: Induction of apoptosis in human HepG2 cells assessed as ratio of Bcl-2 to Bax protein expression at 1 uM after 20 hrs by SDS-PAGE. Format: functional. The procedure, abridged:
as §2

The test system of assay [7] is HepG2. The assay can be described thus: Induction of apoptosis in human HepG2 cells assessed nonviable necrotic cells at 6 uM after 20 hrs using FITC-conjugated annexin V and propidium iodide staining by FACS analysis. It counts as functional. Summed up:
as §1

The subject of assay [8] is HepG2. Kind of assay: Induction of apoptosis in human HepG2 cells assessed viable cells at 1 uM after 20 hrs using FITC-conjugated annexin V and propidium iodide staining by FACS analysis. Format: functional. Summed up:
as §1

The subject of assay [9] is HepG2. The assay can be described thus: Induction of early apoptosis in human HepG2 cells assessed as presence of congregated chromatin and nucleolus pyknosis at 1 uM after 18 hrs using AOEB staining by fluorescence microscopy. Format: functional, cell-based. Summed up: (§5)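 HepG2 cells treated for 18 h, fixed in 4% paraformaldehyde for 20 min, and permeabilized in 0.1% Triton for 20 min. Stained with acridine orange/ethidium bromide in PBS for 5 min. Viewed by fluorescence microscopy at 490 nm excitation. Green AO with condensed chromatin scored as early apoptotic; uniform red EB scored as dead.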

Assay [10] relates to HepG2. The assay can be described thus: Induction of apoptosis in human HepG2 cells assessed late apoptotic cells at 1 uM after 20 hrs using FITC-conjugated annexin V and propidium iodide staining by FACS analysis. Format: functional. Summed up:
as §1

In assay [11] the test system is HepG2. The assay can be described thus: Induction of apoptosis in human HepG2 cells assessed as decrease in Bcl-2 protein expression at 6 uM after 20 hrs by SDS-PAGE. Format: functional, cell-based. Summed up:
as §2

The subject of assay [12] is HepG2. The assay can be described thus: Induction of apoptosis in human HepG2 cells assessed as decrease in Bcl-2 protein expression at 1 uM after 20 hrs by SDS-PAGE. It counts as functional, cell-based. The procedure, abridged: as §2
Assay [13] has as its system HepG2. Kind of assay: Induction of apoptosis in human HepG2 cells assessed early apoptotic cells at 1 uM after 20 hrs using FITC-conjugated annexin V and propidium iodide staining by FACS analysis. It counts as functional. Summed up:
as §1

Assay [14] deals with HepG2. Kind of assay: Induction of apoptosis in human HepG2 cells assessed late apoptotic cells at 6 uM after 20 hrs using FITC-conjugated annexin V and propidium iodide staining by FACS analysis. Format: functional. The procedure, abridged: as §1
In assay [15] the test system is HepG2. Kind of assay: Induction of apoptosis in human HepG2 cells assessed as morphological changes at 1 uM after 20 hrs using DAPI staining by fluorescence microscopy. It counts as functional, cell-based. Summed up:
as §3

Assay [16] relates to HepG2. The assay can be described thus: Induction of apoptosis in human HepG2 cells assessed viable cells at 6 uM after 20 hrs using FITC-conjugated annexin V and propidium iodide staining by FACS analysis. It counts as functional. The procedure, abridged: as §1
Assay [17] deals with HepG2. The assay can be described thus: Induction of apoptosis in human HepG2 cells assessed early apoptotic cells at 6 uM after 20 hrs using FITC-conjugated annexin V and propidium iodide staining by FACS analysis. It counts as functional. Summed up:
as §1

Assay [18] relates to HepG2. The assay can be described thus: Induction of early apoptosis in human HepG2 cells assessed as presence of congregated chromatin and nucleolus pyknosis at 2 uM after 18 hrs using AOEB staining by fluorescence microscopy. Format: functional, cell-based. Summed up:
as §5

In assay [19] the test system is HepG2. Kind of assay: Induction of early apoptosis in human HepG2 cells assessed as presence of congregated chromatin and nucleolus pyknosis at 3 uM after 18 hrs using AOEB staining by fluorescence microscopy. It counts as functional, cell-based. The procedure, abridged:
as §5

The next assay has as its system BGC-823. Kind of assay: Cytotoxicity against human BGC823 cells after 48 hrs by MTT assay. Format: functional, cell-based. Conditions: BGC-823, 48 h. The procedure, abridged: as §4
The subject of assay [20] is HepG2. The assay can be described thus: Induction of apoptosis in human HepG2 cells assessed as inhibition of cell viability after 24 hrs by MTT assay. Format: functional, cell-based. Summed up:
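Medium then removed and MTT added; after 4 h the supernatant was discarded and DMSO added. Absorbance read at 570 nm. Mean ± SD, n = 3; IC50 calculated from the concentration–response.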

For assay [21], the system named is HepG2. The assay can be described thus: Induction of apoptosis in human HepG2 cells assessed as ratio of Bcl-2 to Bax protein expression at 2 uM after 20 hrs by SDS-PAGE. Format: functional. The procedure, abridged:
as §2

Assay [22] relates to HepG2. The assay can be described thus: Induction of apoptosis in human HepG2 cells assessed late apoptotic cells at 2 uM after 20 hrs using FITC-conjugated annexin V and propidium iodide staining by FACS analysis. Format: functional. The procedure, abridged: as §1
A further assay deals with Bel-7402. Kind of assay: Cytotoxicity against human Bel7402 cells after 48 hrs by MTT assay. Particulars: Bel-7402, 48 h. It counts as functional, cell-based. The procedure, abridged:
as §4

Assay [23] concerns HepG2. Kind of assay: Induction of apoptosis in human HepG2 cells assessed nonviable necrotic cells at 2 uM after 20 hrs using FITC-conjugated annexin V and propidium iodide staining by FACS analysis. Format: functional. The procedure, abridged: as §1
For assay [24], the system named is HepG2. The assay can be described thus: Induction of apoptosis in human HepG2 cells assessed as morphological changes at 2 uM after 20 hrs using DAPI staining by fluorescence microscopy. Format: functional, cell-based. Summed up: as §3
The next assay deals with HT-29. The assay can be described thus: Cytotoxicity against human HT-29 cells after 48 hrs by MTT assay. It counts as functional, cell-based. Particulars: HT-29, 48 h. The procedure, abridged: as §4
Assay [25] relates to HepG2. The assay can be described thus: Induction of apoptosis in human HepG2 cells assessed as decrease in Bcl-2 protein expression at 2 uM after 20 hrs by SDS-PAGE. Format: functional, cell-based. The procedure, abridged: as §2

The source made the active and inactive calls. No cut-off for these calls is given here.

By IC50 is commonly meant the point on the concentration scale where inhibition reaches its midpoint. Consider `COC(=O)/C(C)=C\C[C@@]12OC(C)(C)[C@@H]3C[C@@H](C=C4C(=O)c5c(OC)c6c(c(CC=C(C)C)c5O[C@]431)O[C@](C)(CC/C=C(\C)CO)C=C6)C2=O`, for which the Activity in the assay on HepG2 [1] is 0.2%; with HepG2 [2], 5%; with HepG2 [5] it was 92.3%; with HepG2 [7], 0.9%; in the assay on HepG2 [8] it was 92.3%; with HepG2 [10], 3.5%. The Activity is 4% in the assay on HepG2 [13]; 13.5% in the assay on HepG2 [14]; 72.7% in the assay with HepG2 [16]; 12.9% in the assay on HepG2 [17]; “Dose-dependent effect” in the assay on HepG2 [20]; 2.5% in the assay on HepG2 [22]. The Activity in the assay with HepG2 [23] stood at 0.2%. Also, the Ratio with HepG2 [3] amounted to 0.251; in the assay on HepG2 [6], 0.476; in the assay on HepG2 [21] it was 0.478. Besides, the result with HepG2 [4], with HepG2 [9], with HepG2 [11], in the assay on HepG2 [12], with HepG2 [15] and in the assay on HepG2 [18] was Active. For the same compound, the result in the assay with HepG2 [19], with HepG2 [24] and in the assay with HepG2 [25] was Active. In addition, the concentration for half-maximal inhibition (IC50) was found to be 4.38 µM in the assay with A549; 1.28 µM in the assay with SK-OV-3; 0.84 µM in the assay with BGC-823; 2.35 µM in the assay on HepG2 [20] (HepG2, 24 h); 0.96 µM in the assay on Bel-7402; 0.89 µM with HT-29.

As for `CC(C)=CCC[C@]1(C)C=Cc2c(O)c3c(c(CC=C(C)C)c2O1)O[C@]12[C@H]4C[C@H](C(=O)[C@]1(C/C=C(/C)C(=O)O)OC4(C)C)C(O)C2(O)C3=O` (stereo partly specified), the IC50 was 74.2 µM in the assay with A549; 6 µM in the assay with SK-OV-3; 29.9 µM in the assay with BGC-823; 33.1 µM in the assay with Bel-7402; 34.7 µM with HT-29.

As to `CC(C)=CCC[C@]1(C)C=Cc2c(O)c3c(c(C/C=C(\C)CO)c2O1)O[C@]12C(=C[C@@H]4C[C@H]1C(C)(C)O[C@@]2(C/C=C(/C)C(=O)O)C4=O)C3=O`, the concentration for half-maximal inhibition (IC50) was determined as 5.87 µM in the assay on A549; 1.61 µM in the assay on SK-OV-3; 4.89 µM with BGC-823; 4.01 µM with Bel-7402; 2.66 µM in the assay with HT-29.

For `COC(=O)/C(C)=C\C[C@@]12OC(C)(C)[C@@H]3C[C@@H](C=C4C(=O)c5c(OC)c6c(c(CC=C(C)C)c5O[C@]431)O[C@](C)(CC/C=C(\C)COC(C)=O)C=C6)C2=O`, the IC50 worked out at 5.25 µM with A549; 15.8 µM in the assay on SK-OV-3; 1.42 µM with BGC-823; 3.6 µM with Bel-7402; 2.41 µM in the assay on HT-29.

In the case of `C/C(=C/C[C@@]12OC(C)(C)[C@@H]3C[C@@H](C=C4C(=O)c5c(O)c6c(c(CC7OC7(C)C)c5O[C@]431)O[C@](C)(CCC1OC1(C)C)C=C6)C2=O)C(=O)O` (stereo partly specified), the IC50 with A549 was 1.56 µM; in the assay with SK-OV-3, 0.76 µM; in the assay on BGC-823, 4.38 µM; with Bel-7402, 3.73 µM; in the assay with HT-29, 2.08 µM.

Consider `COC(=O)/C(C)=C\C[C@@]12OC(C)(C)[C@@H]3C[C@@H](C=C4C(=O)c5c(OC)c6c(c(CC=C(C)C)c5O[C@]431)O[C@](C)(CC[C@H](O)C(C)(C)O)C=C6)C2=O`, for which the IC50 stood at 5.86 µM with A549; 3.23 µM with SK-OV-3; 3.46 µM with BGC-823; 3.65 µM with Bel-7402; 3.75 µM with HT-29.
